# Compound activity from PubChem BioAssay.
# Pemphigus Ab inh: human desmoglein-3 autoantibody binding inhibition | DSG3-coupled beads, scFv-anti-DSG3-GFP binding, flow cytometry; active compounds read low | binding (percent of control), % at 10 µM | P32926 | actives 0.48% (n = 310,000);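 active means binding more than 3 SD below its plate's average and above zero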;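 further: hits lower antibody fragment binding to DSG3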
# Arr AP2 block: blocks beta-arrestin peptide binding to AP2 adaptin | FITC-arrestin peptide / GST-AP2 beads, flow cytometry; AP2 beta2 appendage carries R879A mutation | inhibition, % at 10 µM | actives 0.31% (n = 340,000) | AID 504490;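 active means inhibition above a set limit, near 3 SD of compounds lacking own fluorescence, cut at about 54% in these data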;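 further: plate controls were DMSO wells for no effect and 5 µM unlabelled arrestin peptide for full effect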
#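 test system = AP2 appendage R879A on GSH beads | buffer or medium = PBS plus Tween 20 (0.05%) and BSA (0.1%) | incubation = 12 min plus 1 h, RT | detection = bead flow cytometry, FITC channel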
# LANA-H2A inh: blocks KSHV LANA binding to histone H2A/H2B; Q9QR71; cell-free LANA-H2A/H2B peptide, fluorescence polarization; inhibition, % (test concentration not listed); actives 0.6% (n = 320,000); AID 2629; in the data active means inhibition mostly above about 10%, no sharp cut-off; inactive means mostly below about 6.7%
# Target sequence (Q9QR71 whole entry, looked up): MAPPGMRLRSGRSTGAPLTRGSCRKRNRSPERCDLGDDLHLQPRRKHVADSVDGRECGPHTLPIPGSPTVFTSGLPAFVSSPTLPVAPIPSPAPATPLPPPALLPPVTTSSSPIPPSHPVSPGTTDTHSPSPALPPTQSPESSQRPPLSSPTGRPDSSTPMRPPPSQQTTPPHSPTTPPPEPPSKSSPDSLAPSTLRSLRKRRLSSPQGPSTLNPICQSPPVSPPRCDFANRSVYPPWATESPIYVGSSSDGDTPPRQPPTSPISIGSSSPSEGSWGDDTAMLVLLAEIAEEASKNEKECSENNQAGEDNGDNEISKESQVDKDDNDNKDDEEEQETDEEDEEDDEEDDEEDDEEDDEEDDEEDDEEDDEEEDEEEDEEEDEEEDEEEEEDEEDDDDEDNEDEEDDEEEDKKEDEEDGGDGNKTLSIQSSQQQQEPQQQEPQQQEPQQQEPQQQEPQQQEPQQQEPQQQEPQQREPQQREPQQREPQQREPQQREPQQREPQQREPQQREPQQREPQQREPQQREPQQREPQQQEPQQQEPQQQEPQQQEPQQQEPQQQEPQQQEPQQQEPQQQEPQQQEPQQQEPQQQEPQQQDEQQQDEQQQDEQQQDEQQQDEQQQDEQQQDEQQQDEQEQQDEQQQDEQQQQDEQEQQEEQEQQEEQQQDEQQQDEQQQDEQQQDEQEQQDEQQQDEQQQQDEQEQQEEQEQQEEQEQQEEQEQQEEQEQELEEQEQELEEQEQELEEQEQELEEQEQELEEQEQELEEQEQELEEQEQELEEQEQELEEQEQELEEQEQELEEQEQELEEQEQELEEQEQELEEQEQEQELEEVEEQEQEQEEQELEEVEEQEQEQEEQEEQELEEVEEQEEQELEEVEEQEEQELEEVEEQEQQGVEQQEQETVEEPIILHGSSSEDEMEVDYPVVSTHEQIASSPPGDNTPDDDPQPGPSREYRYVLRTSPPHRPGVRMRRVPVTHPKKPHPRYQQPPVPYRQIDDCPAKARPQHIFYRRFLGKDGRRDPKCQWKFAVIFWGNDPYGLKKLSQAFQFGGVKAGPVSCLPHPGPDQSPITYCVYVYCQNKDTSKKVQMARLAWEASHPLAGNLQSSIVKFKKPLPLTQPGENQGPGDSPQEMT
# T cell HTS: T cell immune modulators affecting CD8 T cell-vesicle binding; 2C CD8+ T cell-vesicle binding, flow cytometry; active compounds read low; response (vesicle binding), % at 7 µM; actives 0.068% (n = 330,000); AID 2052;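 active means response, share of CD8 T cells binding vesicles, and their 90th percentile fluorescence all below set limits, cut at about 80% in these data, passing the limit was not always enough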;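 further: values below 100% mean blocked vesicle binding to the CD8+ T cells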
#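 Assay system: 2C TCR transgenic mouse naive CD8+ T cells, MACS-purified | Read-out: CD8+ gate FL2 mean fluorescence as % of same-row positive control | Signal: High-throughput flow cytometry with anti-B7-1 and anti-CD8 staining | Timing: Binding step 1.5 h, 37 °C, antibody labelling 20 min, ice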
# HDAC3 inh: inhibitors of human histone deacetylase 3 | recombinant HDAC3, fluorogenic peptide/trypsin coupled, fluorescence | O15379 | actives 0.15% (n = 320,000) | inhibition, % at 8.3 µM; in the data active means inhibition above about 26%, passing the limit was not always enough
# Starred values were filed as active, the others as inactive; i = inactive; nt = not tested or not shown; + = active, no number. Only some compounds are listed: those with a hit (about 1.5% of all), similar ones and a draw of the others.
SMILES,Pemphigus Ab inh,Arr AP2 block,LANA-H2A inh,T cell HTS,HDAC3 inh
CCCNC(=O)COC(=O)c1cc(C)nc2ccccc12,104,12,5,730,-3
Cc1ccc(C(=O)N/C(=C/c2ccc(Cl)cc2)C(=O)NCC2CCCO2)cc1 (stereo not drawn),101,16,11,325,-4
CS(=O)(=O)N(CC(=O)N1CCOCC1)c1cccc(F)c1,77*,-2,-3,189,-3
Cc1ccc(S(=O)(=O)CCC(=O)OCC(=O)NC2CCS(=O)(=O)C2)cc1 (stereo not drawn),107,38,25*,203,2
CC1(C)CC(=O)C(C(N)=NC(=O)c2ccccc2)=C(O)C1,104,7,6,112,-2
Cc1ccc([N+](=O)[O-])cc1S(=O)(=O)Nc1ccc(C(=O)N(C)C)cc1,103,3,0,472,2
O=C(CN(c1ccc(Br)cc1)S(=O)(=O)c1ccc(Cl)c([N+](=O)[O-])c1)NCC1CCCO1 (stereo not drawn),104,4,nt,nt,nt
CC(=O)c1ccc(NC(=O)c2ccc(C)c(S(=O)(=O)N3CCOCC3)c2)cc1,67*,13,-5,302,3
CCCC[C@@H]1C=C(C(=O)O)[C@H](c2ccc(Cl)cc2)N1S(=O)(=O)c1ccc(C)cc1,106,1,84*,242,3
CC(=O)Oc1cc(O)c2c(=O)c(OC(C)=O)c(-c3ccc(OC(C)=O)c(OC(C)=O)c3)oc2c1,105,9,1,65*,4
Cc1c(Cc2ccccc2)sc(/N=C/c2ccc3ccccc3c2)c1C(N)=O,121,6,+,529,-2
Cc1ccc(N(CC(=O)Nc2cc(Cl)ccc2Oc2ccccc2)S(C)(=O)=O)c(C)c1,105,1,-6,194,17
NS(=O)(=O)c1ccc(NC(=O)CSc2nc3c(c(=O)[nH]2)CCCC3)cc1,nt,2,-5,303,4
CC(=O)Nc1cccc(Cl)c1C(=O)O,105,-8,0,463,4
C=CCn1c(N)c(C(=O)NCC2CCCO2)c2nc3ccccc3nc21 (stereo not drawn),115,4,1,401,-69
CC(=O)Nc1ccc(C(C#N)=Cc2ccc(N(C)CCC#N)cc2)cc1,103,nt,nt,nt,nt
NNc1ncnc2c1cnn2-c1ccccc1,95,-4,26*,350,6
CC(C(=O)Nc1ccc(F)c(F)c1F)N(C)CCOc1ccccc1 (stereo not drawn),114,-1,11*,344,8
CCOC(=O)CSc1nc2cc(OCC)ccc2cc1C#N,106,40,2,508,-1
O=C(CNC(=O)COc1ccccc1)NCCN1CCOCC1,99,7,nt,293,nt
O=C(CSC1=Nc2ccccc2C2CC=NN12)Nc1ccc(F)cc1Cl (stereo not drawn),30*,8,-10,175,1
CCCCc1nnc(NC(=O)C(C)Sc2nc(C)cc(=O)[nH]2)s1 (stereo not drawn),92,-1,12*,118,-3
CCOC(=O)c1[nH]c2cc(OC)c(OC)cc2c1NC(=O)c1ccc2c(c1)OCO2,17*,-4,0,215,-1
Cc1ccc(S(=O)(=O)N2CCN(C(=O)CCC(=O)Nc3ccc(Br)c(C)c3)CC2)cc1,107,-8,nt,nt,nt
Cc1ccc2c(c1C)C(=O)C(=O)N2,nt,-15,nt,nt,nt
SMILES,Pemphigus Ab inh,Arr AP2 block,LANA-H2A inh,T cell HTS,HDAC3 inh
CCOc1ccc(CCn2c(-c3ccco3)nc3ccccc3c2=O)cc1OCC,102,3,11*,265,4
COc1ccccc1NC(=O)/C=C/c1ccc2c(c1)OCO2,101,45,5,366,4
CCCCn1nc(-c2ccccc2)c2nc3ccccc3nc21,nt,nt,25*,200,-5
CCC(=O)c1cc2c(C)cc(=O)oc2c(C)c1OC(C)=O,100,22,4,141,0
CC(O)/C=C/c1cccc[n+]1C (stereo not drawn),101,-9,2,nt,15
Cc1ccc2c(CN(C)Cc3ccccc3)cc(=O)oc2c1C,64*,-2,2,368,4
COc1cc2c(cc1OC)C(C)N(C(=O)/C=C/c1cc(OC)c(OC)c(OC)c1)CC2 (stereo not drawn),82*,-1,2,102,-8
COc1ccc(N2CCN(C(=O)C3CCCN(S(=O)(=O)c4ccc(C)cc4)C3)CC2)cc1 (stereo not drawn),103,6,26*,357,-1
